Results reported in ChEMBL document CHEMBL1124654, “Synthesis and investigation of effects of 2-[4- [[(arylamino)carbonyl]amino]phenoxy]-2-methylpropionic acids on the affinity of hemoglobin for oxygen: structure-activity relationships” (1989).
Several values for one entry are separate records, joined by “and”; a condition that tells them apart may be missing. Equal values may be shown once.

Assays:
Format in all cases: functional
[1] = species: Homo sapiens; test: Ability of 1 mM to reduce affinity of hemoglobin for oxygen is assessed from 50% partial pressure of oxygen in membrane free hemoglobin solution
In short: (§1)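 Membrane-free hemoglobin: erythrocytes washed five times in 0.15 M NaCl, lysed in 5 volumes of water, filtered through paper and then down to 0.22 µm. Compound dissolved in 0.1 M HEPES, pH 7.4, hemoglobin added to a final 12.5 ± 0.5 µM, incubated 30 min at 37 °C. P50 taken from the O2-dissociation curve. Initial screen at 1 mM in duplicate.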

[2] = target: Hemoglobin HbA (Homo sapiens) (UniProt P69905+P68871); test: Ratio of effect of compound on affinity of hemoglobin for oxygen to that of control
In short: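 Mean P50 with compound divided by mean P50 of the respective controls. P50 measured from O2-dissociation curves at 37 °C after 30 min in 0.1 M HEPES, pH 7.4, with hemoglobin at 12.5 ± 0.5 µM, in intact red cells or membrane-free hemoglobin.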

[3] = species: Homo sapiens; test: Ability of 1 mM compound to reduce affinity of hemoglobin for oxygen is assessed from 50% partial pressure of oxygen in intact red cells
In short: (§2)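 Intact red cells: 30-µL aliquots of fresh heparinized normal whole blood added to 5 mL of compound diluted in 0.1 M HEPES, pH 7.4; final hemoglobin 12.5 ± 0.5 µM by spectrophotometry. Equilibrated 30 min at 37 °C, then oxygenated in the instrument chamber. P50 (mmHg PO2 at 50% deoxygenation) read from the O2-dissociation curve. Initial screen at 1 mM in duplicate.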

[4] = species: Homo sapiens; test: Ability of 0.5 mM to reduce affinity of hemoglobin for oxygen is assessed from 50% partial pressure of oxygen in membrane free hemoglobin solution; in short: as §1
[5] = species: Homo sapiens; test: Ability of 0.5 mM to reduce affinity of hemoglobin for oxygen is assessed from 50% partial pressure of oxygen in intact red cells; in short: as §2
[6] = species: Homo sapiens; test: Ability of 1 mM to reduce affinity of hemoglobin for oxygen is assessed from 50% partial pressure of oxygen in intact red cells; in short: as §2
[7] = species: Homo sapiens; test: Ability of 0.2 mM to reduce affinity of hemoglobin for oxygen is assessed from 50% partial pressure of oxygen in membrane free hemoglobin solution; in short: as §1
[8] = species: Homo sapiens; test: Ability of 0.2 mM to reduce affinity of hemoglobin for oxygen is assessed from 50% partial pressure of oxygen in intact red cells; in short: as §2
[9] = species: Homo sapiens; test: Ability of 0.5 mm to reduce affinity of hemoglobin for oxygen is assessed from 50% partial pressure of oxygen in intact red cells; in short: as §2
[10] = species: Homo sapiens; test: Ability of 1 mm to reduce affinity of hemoglobin for oxygen is assessed from 50% partial pressure of oxygen in intact red cells; in short: as §2
[11] = species: Homo sapiens; test: Ability of 0.1 mM to reduce affinity of hemoglobin for oxygen is assessed from 50% partial pressure of oxygen in membrane free hemoglobin solution; in short: as §1
[12] = species: Homo sapiens; test: Ability of 0.05 mM to reduce affinity of hemoglobin for oxygen is assessed from 50% partial pressure of oxygen in membrane free hemoglobin solution; in short: as §1
[13] = species: Homo sapiens; test: Ability of 0.05 mM to reduce affinity of hemoglobin for oxygen is assessed from 50% partial pressure of oxygen in intact red cells; in short: as §2
[14] = species: Homo sapiens; test: Ability of 0.1 mM to reduce affinity of hemoglobin for oxygen is assessed from 50% partial pressure of oxygen in intact red cells; in short: as §2

Hemoglobin HbA (Homo sapiens), sequence (P68871 2-147 partner limits assumed): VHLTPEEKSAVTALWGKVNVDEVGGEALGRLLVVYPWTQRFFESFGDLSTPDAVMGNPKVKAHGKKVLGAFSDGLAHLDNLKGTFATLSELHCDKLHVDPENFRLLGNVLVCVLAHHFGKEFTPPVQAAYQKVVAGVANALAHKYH
Hemoglobin HbA (Homo sapiens), sequence (P69905 2-142 limits assumed): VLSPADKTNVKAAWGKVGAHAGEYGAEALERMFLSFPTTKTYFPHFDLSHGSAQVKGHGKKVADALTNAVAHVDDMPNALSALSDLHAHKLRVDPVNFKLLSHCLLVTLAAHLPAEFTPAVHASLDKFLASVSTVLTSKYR

SMILES | P50 [1] | Ratio [2] | P50 [3] | P50 [4] | further results
CC(C)(Oc1ccc(NC(=O)Nc2ccc(C(=O)O)cc2)cc1)C(=O)O | 8 mmHg | 1.14 and 1 | 9 mmHg | – | –
CC(C)(Oc1ccc(NC(=O)Nc2ccc(F)cc2)cc1)C(=O)O | 18 mmHg | 2 and 1.38 | 12.5 mmHg | – | –
Cc1ccc(NC(=O)Nc2ccc(OC(C)(C)C(=O)O)cc2)cc1C | 27.2 mmHg | 2.53 [middle of 4 runs] | 18.5 mmHg | 16.5 mmHg | P50 [5]: 14.5 mmHg
CC(C)(Oc1ccc(NC(=O)CNC(=O)c2ccc(Cl)cc2)cc1)C(=O)O | 8.5 mmHg | 1.14 and 1.36 | 12 mmHg | – | –
COc1ccc(NC(=O)Nc2ccc(OC(C)(C)C(=O)O)cc2)cc1 | 19 mmHg | 2.11 and 1.25 | 12.5 mmHg | – | –
CC(C)(Oc1ccc(NC(=O)Nc2ccc3c(c2)OCO3)cc1)C(=O)O | 14 mmHg | 2.15 and 1.05 | – | – | P50 [6]: 9.5 mmHg
CC(C)(Oc1ccc(NC(=O)c2ccc(Cl)cc2)cc1)C(=O)O | 39 mmHg | 5.35 [middle of 4 runs] | – | 27 mmHg | P50 [6]: 37.5 mmHg and 19 mmHg
CC(C)(Oc1ccc(CCNC(=O)c2ccc(Cl)cc2)cc1)C(=O)O [BEZAFIBRATE] | 14.2 mmHg | 1.63 [middle of 4 runs] | – | 9 mmHg | P50 [5]: 14.5 mmHg; P50 [6]: 17 mmHg
Cc1cc(C)c(NC(=O)Nc2ccc(OC(C)(C)C(=O)O)cc2)c(C)c1 | 6.5 mmHg | 1 and 1.26 | 12 mmHg | – | –
CC(C)(Oc1ccc(NC(=O)COc2ccc(Cl)cc2)cc1)C(=O)O | 9.25 mmHg | 1.27 and 1.84 | 17.5 mmHg | – | –
CC(C)(Oc1ccc(NC(=O)Nc2cccc(Cl)c2Cl)cc1)C(=O)O | – | 2.46 [middle of 4 runs] | – | 16 mmHg | P50 [7]: 12.5 mmHg; P50 [8]: 18.5 mmHg
CC(C)(Oc1ccc(-c2ccccc2)cc1)C(=O)O | 7 mmHg | 1 and 1.63 | 15.5 mmHg | – | –
CC(C)(Oc1ccc(NC(=O)Nc2cccc(Cl)c2)cc1)C(=O)O | 22 mmHg | 2.89 and 1.5 | 17.75 mmHg | – | –
CC(C)(Oc1ccc(CCNC(=O)c2cc(Cl)cc(Cl)c2)cc1)C(=O)O | 12.5 mmHg | 1.78 and 1.42 and 2.33 | – | 10 mmHg | P50 [5]: 17.75 mmHg; P50 [6]: 22.75 mmHg
CC(C)(Oc1ccc(NC(=O)Nc2ccccc2)cc1)C(=O)O | 10 mmHg | 1.42 and 1.05 | 10 mmHg | – | –
CC(C)(Oc1ccc(NC(=O)Nc2ccc(Cl)c(Cl)c2)cc1)C(=O)O | – | 2.29 [middle of 4 runs] | – | 28.5 mmHg | P50 [5]: 23.5 mmHg; P50 [7]: 14.2 mmHg; P50 [8]: 15.5 mmHg
COc1ccc(NC(=O)Nc2ccc(OC(C)(C)C(=O)O)cc2)cc1OC | 14.5 mmHg | 2.07 and 1 | 8.5 mmHg | – | –
CC(C)(Oc1ccc(NC(=O)Nc2ccc([N+](=O)[O-])cc2)cc1)C(=O)O | 19 mmHg | 2.79 [middle of 4 runs] | – | 13 mmHg | P50 [9]: 21 mmHg; P50 [10]: 26.5 mmHg
CC(C)(Oc1ccc(NC(=O)Nc2ccccc2O)cc1)C(=O)O | 12.5 mmHg | 1.91 and 1.42 | 10 mmHg | – | –
CCOC(=O)Nc1ccc(NC(=O)Nc2ccc(OC(C)(C)C(=O)O)cc2)cc1 | 10.5 mmHg | 1.61 and 1.27 | 11.5 mmHg | – | –

SMILES | P50 [1] | Ratio [2] | P50 [3] | P50 [4] | further results
CC(C)(Oc1ccc(NC(=O)Nc2cc(Cl)c(Cl)cc2Cl)cc1)C(=O)O | – | – | – | – | P50 [11]: 12 mmHg; P50 [12]: 9 mmHg; P50 [7]: 16.8 mmHg; P50 [13]: 14.25 mmHg; P50 [8]: 31 mmHg; P50 [14]: 17.75 mmHg
Cc1ccc(NC(=O)Nc2ccc(OC(C)(C)C(=O)O)cc2)cc1 | 26 mmHg | 2.88 and 1.72 | 15.5 mmHg | – | –
CC(C)(Oc1ccc(NC(=O)Nc2cc(Cl)cc(Cl)c2)cc1)C(=O)O | – | 4.43 [middle of 4 runs] | – | 44.5 mmHg | P50 [5]: 51 mmHg; P50 [7]: 20.5 mmHg; P50 [8]: 22.75 mmHg
CC(C)(Oc1ccc(NC(=N)Nc2ccc(Cl)cc2)cc1)C(=O)O | 9 mmHg | 1.14 and 1.39 | 16 mmHg | – | –
CC(C)(Oc1ccc(NC(=O)Nc2ccc(O)cc2)cc1)C(=O)O | 11 mmHg | 1.68 and 1.21 | 8.5 mmHg | – | –
CC(C)(Oc1ccc(NC(=O)Nc2ccc(C=O)cc2)cc1)C(=O)O | 15 mmHg | 2.3 and 2.15 | 20.5 mmHg | – | –
O=C(O)COc1ccc(NC(=O)Nc2ccc(Cl)c(Cl)c2)cc1 | – | 1.14 [middle of 4 runs] | – | 10 mmHg | P50 [5]: 13 mmHg; P50 [7]: 8 mmHg; P50 [8]: 11.5 mmHg
CC(C)(Oc1ccc(NC(=O)Nc2cc(Cl)c(Cl)c(Cl)c2)cc1)C(=O)O | – | – | – | – | P50 [11]: 28.5 mmHg; P50 [12]: 16.2 mmHg; P50 [7]: 57.2 mmHg; P50 [13]: 27.5 mmHg; P50 [8]: 60 mmHg; P50 [14]: 35 mmHg
CC(C)(Oc1ccc(NC(=O)Nc2ccccc2Cl)cc1)C(=O)O | 14.2 mmHg | 1.75 and 1.42 | 16.2 mmHg | – | –
CC(=O)Oc1ccc(NC(=O)Nc2ccc(OC(C)(C)C(=O)O)cc2)cc1 | 11.5 mmHg | 1.64 and 1.77 | 16 mmHg | – | –
CC(C)(Oc1ccc(NC(=O)Nc2cc([N+](=O)[O-])ccc2Cl)cc1)C(=O)O | 23.5 mmHg | 3.61 and 4.21 | 40 mmHg | – | –
CC(C)(Oc1ccc(NC(=O)c2cc(Cl)cc(Cl)c2)cc1)C(=O)O | 16 mmHg | 2.34 [middle of 4 runs] | – | 12.2 mmHg | P50 [5]: 19.66 mmHg; P50 [6]: 25.33 mmHg
CC(C)(Oc1ccc(NC(=O)Nc2cc(Cl)ccc2Cl)cc1)C(=O)O | – | 2.56 [middle of 4 runs] | – | 18 mmHg | P50 [5]: 23.75 mmHg; P50 [7]: 11.5 mmHg; P50 [8]: 15.83 mmHg
CC(C)(Oc1ccc(NC(=O)Nc2ccc(Cl)c([N+](=O)[O-])c2)cc1)C(=O)O | 43.5 mmHg | 5.43 [middle of 4 runs] | – | 30 mmHg | P50 [5]: 40 mmHg; P50 [6]: 52.5 mmHg
CC(C)(Oc1ccc(NS(=O)(=O)Cc2ccccc2)cc1)C(=O)O | 9.16 mmHg | 1.34 and 1.64 | 11.5 mmHg | – | –
CC(C)(Oc1ccc(CC(NC(=O)c2ccc(Cl)cc2)C(=O)O)cc1)C(=O)O (configuration not stated) | 7.5 mmHg | 1.07 and 1.26 | 12 mmHg | – | –
CC(C)(Oc1ccc(NC(=O)Nc2cc(F)cc(F)c2)cc1)C(=O)O | 15.2 mmHg | 1.99 [middle of 4 runs] | – | 12.2 mmHg | P50 [5]: 15 mmHg; P50 [6]: 21 mmHg
CC(C)(Oc1ccc(NC(=O)Nc2ccc(Cl)cc2)cc1)C(=O)O | 21.8 mmHg | 2.7 and 1.64 | 19.5 mmHg | – | –
COc1cc(NC(=O)Nc2ccc(OC(C)(C)C(=O)O)cc2)cc(OC)c1OC | 11.5 mmHg | 1.64 and 1.05 | 9.5 mmHg | – | –
CC(C)(Oc1ccc(NC(=O)Nc2ccc(Cl)cc2Cl)cc1)C(=O)O | – | 2.04 [middle of 4 runs] | – | 15.5 mmHg | P50 [5]: 21.25 mmHg; P50 [7]: 9.75 mmHg; P50 [8]: 14.75 mmHg
